SENP7 inh: SENP7 protease inhibition; inhibition, % at 5 µM; 330,000 compounds, 1.5% hits; recombinant SENP7, Z-RLRGG-aminoluciferin luminescence, 40 min; AID 434973;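 active means inhibition above about 50% at the single test dose, limit read from the data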;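 further: plate controls were DMSO with enzyme for no effect and no enzyme buffer wells for full effect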
SENP8 block-1: blocks human SENP8 cleavage of Nedd8 substrate. inhibition, % at 20 µM. 360,000 compounds, 0.64% hits. Q96LD8. AID 602440. recombinant SENP8, Nedd8 substrate fluorescence; in the data active means inhibition mostly above about 40%, no sharp cut-off; inactive means mostly below about 27%
Target sequence (Q96LD8 whole entry, looked up): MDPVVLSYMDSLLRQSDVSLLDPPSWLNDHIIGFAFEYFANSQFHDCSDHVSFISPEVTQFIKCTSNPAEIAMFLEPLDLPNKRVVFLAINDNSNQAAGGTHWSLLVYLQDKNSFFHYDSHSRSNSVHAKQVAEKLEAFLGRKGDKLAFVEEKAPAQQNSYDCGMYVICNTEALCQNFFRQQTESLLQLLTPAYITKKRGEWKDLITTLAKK
Platelet DG rel: platelet dense granule release activity. 300,000 compounds, 0.22% hits. human platelet-rich plasma, SFLLRN dense granule ATP release, luminescence. inhibition, %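 (compounds screened at 7.5 µM in platelet-rich plasma)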;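 active means mean replicate score, as percent of positive control, at or above 50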
SENP6 inh: inhibitors of human SENP6 protease. Q9GZR1. 330,000 compounds, 1.8% hits. Recombinant SENP6 catalytic domain, aminoluciferin luminescence. inhibition, % at 10 µM;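 active means inhibition above about 50% at the single tested dose, limit read from the data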;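 further: plate controls were DMSO wells with enzyme for no effect and DMSO wells lacking enzyme for full effect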
SENP8 block-2: blocks the human protease SENP8. Q96LD8. purified SENP8, Z-RLRGG-aminoluciferin cleavage, luminescence. inhibition, % at 10 µM. 330,000 compounds, 1.2% hits. AID 2540; in the data active means inhibition above about 50%
SENP1 FRET inh: inhibitors of human SENP1 SUMO protease catalytic domain; Q9P0U3; recombinant SENP1 catalytic domain, CyPet-SUMO1-YPet FRET cleavage; inhibition, % at 10 µM; 360,000 compounds, 0.21% hits;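 active means inhibition at least 30% at 10 µM, raw YFP signal under a set limit, fluorescence ratio 0.5 to 1.5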;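 further: 0% = enzyme with DMSO and 100% = no enzyme wells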
Target sequence (Q9P0U3 419-644 limits assumed): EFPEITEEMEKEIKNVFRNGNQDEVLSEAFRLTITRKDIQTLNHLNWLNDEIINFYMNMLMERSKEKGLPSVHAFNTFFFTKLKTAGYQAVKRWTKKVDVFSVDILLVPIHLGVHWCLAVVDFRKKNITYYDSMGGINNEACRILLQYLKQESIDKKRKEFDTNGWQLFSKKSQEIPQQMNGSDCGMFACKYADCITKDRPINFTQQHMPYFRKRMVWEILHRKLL
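Assay system – human recombinant His6-tagged SENP1 catalytic domain enzyme · Input – SENP1 enzyme, 20 pM final · Buffer or medium – Tris pH 8 buffer plus EDTA, NaCl, BME, BSA, NP40, catalase · Schedule – 50 min reaction at room temperature · Technique – FRET read of cyan and yellow fluorescence · Control set – no-enzyme wells low, DMSO-plus-enzyme wells high control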
SENP1 inh conf: confirmation of human SENP1 SUMO protease inhibitors; recombinant SENP1, CyPet-SUMO1-YPet FRET cleavage; inhibition, % at 10 µM; shares compounds with SENP1 FRET inh; 520 compounds, 34% hits; in the data active means inhibition mostly above about 35%, no sharp cut-off; inactive means mostly below about 32%;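 further: 0% = enzyme with DMSO and 100% = no enzyme control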
SENP1 kin conf: SENP1 (human) inhibition, kinetic confirmation. shares compounds with SENP1 FRET inh. recombinant SENP1, CyPet-SUMO1-YPet FRET kinetic cleavage. inhibition, % at 10 µM. 520 compounds, 26% hits; in the data active means inhibition mostly above about 32%, no sharp cut-off; inactive means mostly below about 29%;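 further: 0% = DMSO with enzyme and 100% = no enzyme substrate only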
* hit, by the source's call; nt = no result given. An excerpt weighted towards active compounds, which were near 2.6% of everything screened.

SMILES	SENP7 inh	SENP8 block-1	Platelet DG rel	SENP6 inh	SENP8 block-2	SENP1 FRET inh	SENP1 inh conf	SENP1 kin conf
CCOC(=O)N1CCN(C(=O)c2cccc(N3C(=O)NC4CC3(C)Oc3ccc(Cl)cc34)c2)CC1 (centres undefined)	12	13	1	-4	-15	1	nt	nt
CCN(CC(=O)Nc1c(F)cccc1F)C(=O)CSC(=S)N1CCCC1	4	-17	nt	-11	4	-18	nt	nt
CCOc1ccc(N2C(=O)CSC2=S)cc1	9	6	-4	17	3	-2	nt	nt
O=c1oc2ccccc2nc1/C=C(O)/C=C\c1ccccc1	10	15	-39	0	3	-17	nt	nt
O=C(N/N=C(\CC(=O)c1cccs1)C(F)(F)F)c1ccncc1	6	34	15	4	5	40*	50*	38*
CC(C)Nc1ccc(C(CC(N)=O)NC(=O)Cc2cccc3ccccc23)cc1[N+](=O)[O-] (centres undefined)	-3	18	-1	-6	6	41*	-6	-5
O=C(NCc1ccccc1)/C(=C\c1ccccc1)NC(=O)c1ccco1	-3	4	9	-11	2	-4	nt	nt
Cc1ccc(C(=O)CCC(=O)OCC(=O)Nc2ccccc2SCC#N)cc1	16	-4	nt	0	6	46*	15	15
O=C1/C(=C/c2ccc([N+](=O)[O-])cc2)C=C(c2ccccc2)N1c1ccccc1	2	2	-1	2	0	40*	-4	-2
COc1cccc(N=Cc2ccc(O)cc2O)c1	-3	14	-3	-12	-2	36*	17	11
O=C1c2ccccc2-c2cccnc21	-4	14	1	2	-3	0	nt	nt
O=C1C(Cl)=C(N2CCCC2)C(=O)N1c1ccc(F)cc1	8	12	1	-12	-14	35*	11	10
COC12CC(=O)C(C(C)=O)=C(O)C1(C)c1c(O)c(C)c(O)c(C(C)=O)c1O2 (centres undefined)	nt	10	nt	nt	nt	33*	32	18
CC1CCc2c(sc3ncnc(SCC(=O)N(C)C4CCS(=O)(=O)C4)c23)C1 (centres undefined)	-3	0	nt	16	6	32*	1	19
CCc1cccc(CC)c1-n1c(SCC(=O)N2CCc3ccccc3C2)nnc1-c1cccnc1	-7	9	-2	1	-5	37*	11	14
Cn1nc(C(C)(C)C)cc1NC(=O)C1(C)CCN1C(=O)Cc1ccc(-c2ccccc2)cc1 (centres undefined)	nt	23	nt	nt	nt	2	nt	nt
Cc1c(N2C(=O)/C(=C/c3ccc(N(C)C)cc3)N(C)C2=S)c(=O)n(-c2ccccc2)n1C	nt	44*	nt	nt	nt	67*	55*	38*
COc1ccc(N2CCN(C(=O)COC(=O)CNC(=O)c3ccc(C)cc3)CC2)cc1	6	8	0	-18	-4	1	nt	nt
Cc1coc(NC(=O)CSc2nc(-c3ccncc3)cc(C(F)(F)F)c2C#N)n1	-5	-110	1	-2	-2	66*	45*	28*
Cc1cc(NC(=S)Nc2cccc3ccccc23)n[nH]1	5	-138	2	-4	-11	2	nt	nt
Cc1nc2cc(NCc3ccc(Cl)cc3)ccc2n1C	-9	-62	7	29	16	31*	18	14
Cn1c2ccccc2c2cc(C(=O)OCC(=O)N3CC(=O)Nc4ccccc43)sc21	2	-254	7	-8	5	35*	15	28
COc1ccc2cc3cc(C(=O)N4CCN(C5CCCCC5)CC4)oc3nc2c1	3	-442	-5	4	-2	-3	nt	nt
COc1cc(/C=C2\SC(=Nc3c(C)n(C)n(-c4ccccc4)c3=O)NC2=O)ccc1O	nt	-2	nt	nt	nt	42*	59*	41*
O=c1[nH]ncc2c3ccccc3n(Cc3cccc(Cl)c3)c12	-6	-18	9	-3	-3	86*	106*	62*
CC(Oc1ccc(Br)cc1)C(=O)N(C)CC(=O)Nc1ccc(N2CCOCC2)cc1 (centres undefined)	4	2	5	0	10	-6	nt	nt

Screening results: PubChem, several laboratories
